Tests used:
[1] = test system: mouse myelogenous leukemia (M-NFS-60) cell line; assay: Cytotoxic activity, MTT cell viability assay, M-NFS-60; assay type: cell-based; parameters: unit not given beside the values; conditions: n = 3, reference standard
How it was run: (§1)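 The defatted alcoholic root extract was tested at 4–500 μg/mL, with cisplatin as the reference standard, in an MTT cell-viability assay. Viability is expressed as % of untreated control. IC50 was derived by linear regression. Each point was run in triplicate and reported as mean ± SD.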

[2] = test system: Human hepatocellular carcinoma (HepG2) cell line; assay: Cytotoxic activity, MTT cell viability assay, HepG2; assay type: cell-based; parameters: unit not given beside the values; conditions: n = 3, reference standard
How it was run: as §1

N.N.[Cl][Pt][Cl] [cisplatin]
IC50 against M-NFS-60 cell line (unit not given) [1]: 8.37 ± 0.25 | IC50 against HepG2 cell line (unit not given) [2]: 3.25 ± 1.4

— paper PMC8158801 (ACS Omega, 2021)
